Source: PubChem BioAssay (several laboratories)
Most compounds without a hit are left out; they make up all but 1.4% or so of the library.
Vif imaging = HIV Vif self-association inhibitors, primary screen, imaging, HEK293T, single point; HEK293T cells, Vif self-association by quenched fluorescence, 24 h; inhibition, % at 7.49 µM; actives 0.35% (n = 340,000); AID 602346, 2012; in the data active = inhibition above about 50%, passing the limit was not always enough
PKA-R1A act = activators of PKA-R1A holoenzyme, primary screen, biochemical, fluorescence polarization, Cy5-IP20, bovine R1A, mouse PKAc; actives 0.083% (n = 340,000); AID 504707, 2011; cAMP-dependent protein kinase type I-alpha regulatory subunit (Bos taurus) + …; activation, % at 11.4 µM; PKA-R1A dissociation; scaled: DMSO 0%, 113 µM cGMP 100%;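 active = percent activation above the mean of all tested compounds plus 3 SD, cut at about 19% in these data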;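 also: higher means more PKAc released from R1A so a rise in polarization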
SR-BI uptake up = activators of SR-BI mediated DiI-HDL uptake, primary screen, ldlA[mSR-BI] CHO cells, DiI fluorescence. 3 h; 100 = double the neutral-control signal. activation, % at 12.5 µM. actives 0.096% (n = 320,000). AID 504775, 2011;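 active = mean replicate activation of at least 60% and every replicate at or above 60%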
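Test system: SR-BI-overexpressing, LDLR-lacking CHO cells. Measured by: DiI fluorescence, bottom read. Medium: Ham's F12 with 0.5% BSA, HEPES 25 mM, pH 7.4. Timing: 3 h uptake period with compound, 37 °C.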
SR-BI DiI inh = inhibitors of SR-BI mediated HDL lipid uptake, primary screen, ldlA[mSR-BI] cells, fluorescence, single point. AID 488896, 2010. Scavenger receptor class B member 1 (Mus musculus), Q61009. ldlA[mSR-BI] CHO cells, DiI-HDL uptake fluorescence, 3 h. inhibition, % at 12.5 µM. actives 0.96% (n = 320,000);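 active = mean replicate inhibition of at least 70% and a set share of replicates each scoring 70 or more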
Target sequence (Q61009 whole entry, looked up): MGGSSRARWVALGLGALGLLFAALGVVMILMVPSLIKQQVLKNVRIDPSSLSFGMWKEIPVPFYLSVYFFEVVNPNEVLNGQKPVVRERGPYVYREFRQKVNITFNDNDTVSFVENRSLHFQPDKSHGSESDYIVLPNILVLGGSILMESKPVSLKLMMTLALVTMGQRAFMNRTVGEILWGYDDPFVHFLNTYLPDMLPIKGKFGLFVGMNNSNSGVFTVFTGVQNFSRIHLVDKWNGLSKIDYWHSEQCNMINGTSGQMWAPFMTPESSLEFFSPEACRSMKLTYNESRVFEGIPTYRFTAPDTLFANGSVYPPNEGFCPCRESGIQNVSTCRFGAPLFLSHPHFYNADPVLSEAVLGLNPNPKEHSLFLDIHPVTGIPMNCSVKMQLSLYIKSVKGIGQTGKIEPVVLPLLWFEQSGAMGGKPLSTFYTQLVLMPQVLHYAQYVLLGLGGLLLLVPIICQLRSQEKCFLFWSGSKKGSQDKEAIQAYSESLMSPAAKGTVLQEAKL
PKA-R2B activ = activators of PKA-R2B holoenzyme, primary screen, biochemical, fluorescence polarization, Cy5-IP20, human | PKA-R2B holoenzyme dissociation; R2B truncated from residue 108, S112A mutant; 0% DMSO only, 100% 113 µM cGMP | activation, % at 11.4 µM | actives 0.079% (n = 340,000);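 active = activation above a cutoff set at the mean over all compounds plus 3 SD, cut at about 18% in these data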;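 also: higher means more holoenzyme dissociation and a rise in polarization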
Hits are given with their value.

COc1ccc(/C=C/C(=O)OCC(=O)c2ccc[nH]2)cc1 was read as Vif imaging inactive, PKA-R1A act inactive, SR-BI uptake up inactive, SR-BI DiI inh inactive and PKA-R2B activ inactive.
`COc1cccc(-c2csc(N3CCN(C(=S)Nc4ccccc4)CC3)n2)c1` gave Vif imaging inactive, PKA-R1A act inactive, SR-BI uptake up inactive, SR-BI DiI inh inactive and PKA-R2B activ inactive.
Screening COc1ccc(-c2nc(NC(=O)C3CC(=O)N(c4ccc5c(c4)OCCO5)C3)sc2C)cc1 (centres undefined) returned Vif imaging inactive, PKA-R1A act inactive, SR-BI uptake up inactive, SR-BI DiI inh 74 and PKA-R2B activ inactive.
Screening CCc1ccc2[nH]c3nc(SCC(=O)NNC(=O)c4ccc(C(C)(C)C)cc4)nnc3c2c1 returned Vif imaging 90, PKA-R1A act inactive, SR-BI uptake up inactive, SR-BI DiI inh inactive and PKA-R2B activ inactive.
Screening CCN(C[C@H]1N[C@@](CC)(C(=O)OC)[C@H]2C(=O)N(C)C(=O)[C@@H]12)S(=O)(=O)c1ccc(OC)cc1 returned Vif imaging inactive, PKA-R1A act inactive, SR-BI uptake up inactive, SR-BI DiI inh inactive and PKA-R2B activ inactive.
COc1cccc(CNCCSc2nnnn2C)c1 was read as Vif imaging inactive, PKA-R1A act inactive, SR-BI uptake up 60, SR-BI DiI inh inactive and PKA-R2B activ inactive.
Screening Cc1cc(C)c2nc(NNC(=O)c3ccc(S(=O)(=O)N4CCCCC4)cc3)sc2c1 returned Vif imaging inactive, PKA-R1A act inactive, SR-BI uptake up inactive, SR-BI DiI inh 76 and PKA-R2B activ inactive.
For COc1cc(NC(=O)C2=C(N3CCOCC3)/C(=C\c3ccc(N(C)C)cc3)CCC2)cc(OC)c1OC the results were Vif imaging inactive, PKA-R1A act inactive, SR-BI uptake up inactive, SR-BI DiI inh 74.3 and PKA-R2B activ inactive.
For CCC(=O)N1CCN(c2ccc(Cl)cc2NC(=O)c2cccc([N+](=O)[O-])c2)CC1 the results were Vif imaging inactive, PKA-R1A act inactive, SR-BI uptake up inactive, SR-BI DiI inh 70.8 and PKA-R2B activ inactive.
CCC(=O)n1nc(-c2ccc(Cl)cc2)nc1SC was read as Vif imaging 53.0, PKA-R1A act inactive, SR-BI uptake up inactive, SR-BI DiI inh inactive and PKA-R2B activ inactive.
`COc1cc(NC(=O)C2=C(N3CCOCC3)/C(=C/c3ccc(Cl)cc3)CC2)cc(OC)c1OC` gave Vif imaging inactive, PKA-R1A act inactive, SR-BI uptake up inactive, SR-BI DiI inh 73.6 and PKA-R2B activ inactive.
For CCOc1[nH]n(-c2ccccc2)c(=O)c1C=Nc1ccc(OC)cc1 the results were Vif imaging inactive, PKA-R1A act inactive, SR-BI uptake up inactive, SR-BI DiI inh inactive and PKA-R2B activ inactive.
`Nc1ncnc2c1ncn2C1OC(C(=O)NC2CC2)C(O)C1O` (centres undefined) gave Vif imaging 160.0, PKA-R1A act inactive, SR-BI uptake up inactive, SR-BI DiI inh inactive and PKA-R2B activ inactive.
Cc1c(CCC(=O)O)c(=O)oc2cc(OCc3ccccc3F)ccc12 was read as Vif imaging inactive, PKA-R1A act inactive, SR-BI uptake up inactive, SR-BI DiI inh inactive and PKA-R2B activ inactive.
For C/C(CS(=O)(=O)c1ccc(Cl)c(Cl)c1)=N/NC(N)=S the results were Vif imaging inactive, PKA-R1A act inactive, SR-BI uptake up inactive, SR-BI DiI inh 81 and PKA-R2B activ inactive.
For O=C(c1cc2nc(-c3ccc(F)cc3)cc(C(F)(F)F)n2n1)N1CCCCC1c1cccnc1 (centres undefined) the results were Vif imaging inactive, PKA-R1A act inactive, SR-BI uptake up inactive, SR-BI DiI inh 82.4 and PKA-R2B activ inactive.
`Cc1cccc(NC(=O)CCS(=O)(=O)c2ccc(Br)cc2)c1` gave PKA-R1A act inactive, SR-BI uptake up inactive, SR-BI DiI inh inactive and PKA-R2B activ inactive.
Screening CC(C)(C)c1ccc(CSc2ccc(S(=O)(=O)N3CCOCC3)cn2)cc1 returned Vif imaging inactive, PKA-R1A act inactive, SR-BI uptake up inactive, SR-BI DiI inh inactive and PKA-R2B activ inactive.
Screening COc1cccc(NC(=O)N2CCN(c3nc(-c4cccc(OC)c4)cs3)CC2)c1 returned Vif imaging inactive, PKA-R1A act inactive and PKA-R2B activ inactive.
CCn1c(SCC(=O)c2c(N)n(C3CC3)c(=O)[nH]c2=O)nnc1-c1ccoc1C was read as Vif imaging inactive, PKA-R1A act inactive, SR-BI uptake up inactive, SR-BI DiI inh inactive and PKA-R2B activ inactive.
For O=C(COc1ccc(Cl)cc1Cl)N1CCCN(C(=O)COc2ccc(Cl)cc2Cl)CC1 the results were Vif imaging inactive, PKA-R1A act inactive, SR-BI uptake up inactive, SR-BI DiI inh 84.8 and PKA-R2B activ inactive.
Screening CCOC(=O)c1oc2ccccc2c1NC(=O)c1cccc(OC)c1 returned Vif imaging inactive, PKA-R1A act inactive, SR-BI uptake up inactive, SR-BI DiI inh inactive and PKA-R2B activ inactive.
For CC1(C(=O)NC2CCCCCC2)CCN1C(=O)C1(c2ccccc2)CC1 (centres undefined) the results were Vif imaging inactive.
`COc1cccc(NC(=O)COC(=O)C2CC2)c1` gave Vif imaging inactive, PKA-R1A act inactive, SR-BI uptake up inactive, SR-BI DiI inh inactive and PKA-R2B activ inactive.
For CC(=O)Nc1cccc(NC(=O)c2cc(-c3cccnc3)nc3ccc(Cl)cc23)c1 the results were Vif imaging inactive, PKA-R1A act inactive, SR-BI uptake up inactive, SR-BI DiI inh 73 and PKA-R2B activ inactive.
Screening COc1ccc(C)c2sc(=NC(=O)c3ccccc3)n(C)c12 returned Vif imaging inactive, PKA-R1A act inactive, SR-BI uptake up inactive, SR-BI DiI inh 74 and PKA-R2B activ inactive.
`NNC(=O)c1cc2c(N3CCC(Cc4ccccc4)CC3)ncnc2s1` gave Vif imaging inactive, PKA-R1A act inactive, SR-BI uptake up inactive, SR-BI DiI inh 80 and PKA-R2B activ inactive.
For C#CCOCCOCCOCCNc1nc(N2CCN(C(=O)CCCCCCCCCCNC(=O)Cn3cc(CCCCCN)nn3)CC2)nc(N2CCN(C(=O)CCCCCCCCCCNC(=O)[C@H]([C@@H](C)CC)n3cc(CCCCN=C(N)N)nn3)CC2)n1 the results were Vif imaging 104, PKA-R1A act inactive, SR-BI uptake up inactive, SR-BI DiI inh 84 and PKA-R2B activ 21.
Screening CCN(CC)S(=O)(=O)c1ccc2c(c1)N(CC(=O)NCCN1CCOCC1)C(=O)CO2 returned Vif imaging inactive, PKA-R1A act inactive, SR-BI uptake up inactive, SR-BI DiI inh inactive and PKA-R2B activ inactive.
